Source: ChEMBL document CHEMBL4765445, “Structure-activity relationship study of novel quinazoline-based 1,6-naphthyridinones as MET inhibitors with potent antitumor efficacy” (Eur J Med Chem, 2020)

Key:
[1] = target: T1, Hepatocyte growth factor receptor (Homo sapiens, UniProt P08581); assay: Inhibition of recombinant MET kinase domain (unknown origin)
[2] = target: Vascular endothelial growth factor receptor 2 (Homo sapiens, UniProt P35968); assay: Inhibition of recombinant VEGFR2 kinase domain (unknown origin)
Vascular endothelial growth factor receptor 2, sequence (P35968 whole entry, the tested form may be a part): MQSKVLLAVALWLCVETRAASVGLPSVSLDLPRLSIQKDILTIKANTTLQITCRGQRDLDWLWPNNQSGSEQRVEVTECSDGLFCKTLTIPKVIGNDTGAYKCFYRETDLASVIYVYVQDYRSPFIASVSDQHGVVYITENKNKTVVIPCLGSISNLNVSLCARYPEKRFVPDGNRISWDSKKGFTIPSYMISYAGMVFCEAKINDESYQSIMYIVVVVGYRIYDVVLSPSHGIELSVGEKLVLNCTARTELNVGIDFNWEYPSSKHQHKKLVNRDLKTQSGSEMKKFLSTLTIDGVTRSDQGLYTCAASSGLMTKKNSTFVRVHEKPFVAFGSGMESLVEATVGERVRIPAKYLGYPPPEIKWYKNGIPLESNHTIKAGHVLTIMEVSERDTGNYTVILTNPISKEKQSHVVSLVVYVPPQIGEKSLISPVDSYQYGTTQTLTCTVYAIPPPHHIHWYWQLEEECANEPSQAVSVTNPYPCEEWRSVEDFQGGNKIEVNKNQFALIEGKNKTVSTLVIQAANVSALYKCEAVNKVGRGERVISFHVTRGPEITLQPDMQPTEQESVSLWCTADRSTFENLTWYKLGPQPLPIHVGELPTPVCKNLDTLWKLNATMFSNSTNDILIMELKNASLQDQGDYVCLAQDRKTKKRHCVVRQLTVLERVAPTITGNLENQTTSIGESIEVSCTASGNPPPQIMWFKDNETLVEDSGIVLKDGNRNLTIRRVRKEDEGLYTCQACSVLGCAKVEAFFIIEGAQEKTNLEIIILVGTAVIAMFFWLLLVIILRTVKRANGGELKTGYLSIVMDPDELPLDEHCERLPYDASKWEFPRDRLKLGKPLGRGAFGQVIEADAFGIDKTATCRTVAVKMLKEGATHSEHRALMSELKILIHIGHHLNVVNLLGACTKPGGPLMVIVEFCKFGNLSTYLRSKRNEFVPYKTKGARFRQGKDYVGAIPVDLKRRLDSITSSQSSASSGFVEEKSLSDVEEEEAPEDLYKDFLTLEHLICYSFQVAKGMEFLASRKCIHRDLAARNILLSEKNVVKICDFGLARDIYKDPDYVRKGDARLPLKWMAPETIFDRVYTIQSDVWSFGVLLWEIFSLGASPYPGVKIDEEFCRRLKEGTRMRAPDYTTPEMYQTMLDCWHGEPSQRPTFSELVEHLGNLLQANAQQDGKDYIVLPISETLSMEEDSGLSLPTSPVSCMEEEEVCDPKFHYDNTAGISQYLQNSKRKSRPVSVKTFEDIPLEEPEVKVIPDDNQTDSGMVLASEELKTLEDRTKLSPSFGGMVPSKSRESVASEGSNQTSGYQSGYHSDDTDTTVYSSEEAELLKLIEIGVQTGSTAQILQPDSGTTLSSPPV
Outline: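 In vitro kinase assay using purified recombinant VEGFR-2 kinase domain; IC50 determined.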

[3] = target: T1, Hepatocyte growth factor receptor; assay: Inhibition of MET in human MKN-45 cells assessed as reduction in HGF-mediated autophosphorylation; assay type: cell-based
[4] = Half life in human liver microsomes; assay type: ADME, Microsome
Homo sapiens = species: Homo sapiens; assay: Selectivity ratio of IC50 for recombinant VEGFR2 (unknown origin) to IC50 for recombinant MET (unknown origin)
Outline: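 In vitro enzyme assays used purified recombinant MET and VEGFR-2 kinase domains, each tested separately. IC50 values are in nM. The ratio divides the VEGFR-2 enzyme IC50 by the MET enzyme IC50.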

[5] = target: T2, Tyrosine-protein kinase receptor UFO (Homo sapiens, UniProt P30530); assay: Inhibition of Axl (unknown origin)
T2 sequence (P30530 whole entry): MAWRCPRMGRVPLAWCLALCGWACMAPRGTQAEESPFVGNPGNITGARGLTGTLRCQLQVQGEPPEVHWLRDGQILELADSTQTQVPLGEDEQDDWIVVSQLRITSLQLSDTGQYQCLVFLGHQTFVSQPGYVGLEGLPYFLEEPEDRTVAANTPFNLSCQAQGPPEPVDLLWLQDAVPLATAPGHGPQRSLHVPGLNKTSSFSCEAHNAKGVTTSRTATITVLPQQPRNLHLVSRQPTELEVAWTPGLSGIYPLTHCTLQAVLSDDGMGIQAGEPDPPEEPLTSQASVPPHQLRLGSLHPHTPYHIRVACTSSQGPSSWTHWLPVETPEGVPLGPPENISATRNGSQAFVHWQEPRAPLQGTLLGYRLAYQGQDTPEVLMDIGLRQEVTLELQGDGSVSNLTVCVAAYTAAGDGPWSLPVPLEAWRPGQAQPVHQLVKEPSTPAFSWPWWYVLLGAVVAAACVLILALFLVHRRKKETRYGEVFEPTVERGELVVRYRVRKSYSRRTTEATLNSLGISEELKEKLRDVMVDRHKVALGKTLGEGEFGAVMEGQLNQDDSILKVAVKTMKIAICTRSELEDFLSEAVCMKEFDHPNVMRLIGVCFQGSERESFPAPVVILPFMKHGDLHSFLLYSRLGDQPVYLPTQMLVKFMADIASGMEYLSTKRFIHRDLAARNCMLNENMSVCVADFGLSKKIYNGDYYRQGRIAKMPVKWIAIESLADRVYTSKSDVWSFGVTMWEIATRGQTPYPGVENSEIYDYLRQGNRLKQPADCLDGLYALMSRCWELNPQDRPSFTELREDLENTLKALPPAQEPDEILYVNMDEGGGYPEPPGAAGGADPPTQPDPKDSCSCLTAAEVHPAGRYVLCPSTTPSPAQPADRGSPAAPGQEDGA

[6] = target: Mast/stem cell growth factor receptor Kit (Homo sapiens, UniProt P10721); assay: Inhibition of c-KIT (unknown origin)
[7] = target: T3, Receptor-type tyrosine-protein kinase FLT3 (Homo sapiens, UniProt P36888); assay: Inhibition of FLT3 (unknown origin)
T3 sequence (P36888 whole entry): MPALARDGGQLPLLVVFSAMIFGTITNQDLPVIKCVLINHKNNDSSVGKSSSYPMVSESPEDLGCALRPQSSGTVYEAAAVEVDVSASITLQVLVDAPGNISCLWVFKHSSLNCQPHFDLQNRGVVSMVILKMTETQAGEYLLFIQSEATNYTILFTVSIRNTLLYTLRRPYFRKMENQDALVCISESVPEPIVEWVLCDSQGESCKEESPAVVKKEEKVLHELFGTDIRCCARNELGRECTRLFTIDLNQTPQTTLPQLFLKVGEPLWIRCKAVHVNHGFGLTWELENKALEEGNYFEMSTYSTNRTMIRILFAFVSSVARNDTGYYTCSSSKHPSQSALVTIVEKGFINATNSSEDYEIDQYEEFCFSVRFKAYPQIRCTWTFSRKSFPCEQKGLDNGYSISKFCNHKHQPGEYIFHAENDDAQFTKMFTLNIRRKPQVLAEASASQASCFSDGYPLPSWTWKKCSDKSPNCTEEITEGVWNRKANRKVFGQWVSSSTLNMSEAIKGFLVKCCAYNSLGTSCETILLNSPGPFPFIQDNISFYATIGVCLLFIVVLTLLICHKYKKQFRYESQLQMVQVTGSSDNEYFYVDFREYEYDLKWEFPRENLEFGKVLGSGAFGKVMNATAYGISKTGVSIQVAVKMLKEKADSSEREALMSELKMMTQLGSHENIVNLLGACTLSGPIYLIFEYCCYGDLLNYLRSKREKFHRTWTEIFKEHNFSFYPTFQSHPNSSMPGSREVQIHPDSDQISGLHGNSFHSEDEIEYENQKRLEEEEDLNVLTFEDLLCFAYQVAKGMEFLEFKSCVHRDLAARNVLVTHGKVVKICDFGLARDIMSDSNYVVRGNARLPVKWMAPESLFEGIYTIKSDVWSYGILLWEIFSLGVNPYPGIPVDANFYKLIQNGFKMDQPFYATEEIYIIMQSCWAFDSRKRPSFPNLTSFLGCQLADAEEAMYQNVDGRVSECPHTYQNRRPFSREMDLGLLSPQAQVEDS

[8] = target: Platelet-derived growth factor receptor beta (Homo sapiens, UniProt P09619); assay: Inhibition of PDGFRbeta (unknown origin)
Platelet-derived growth factor receptor beta, sequence (P09619 whole entry): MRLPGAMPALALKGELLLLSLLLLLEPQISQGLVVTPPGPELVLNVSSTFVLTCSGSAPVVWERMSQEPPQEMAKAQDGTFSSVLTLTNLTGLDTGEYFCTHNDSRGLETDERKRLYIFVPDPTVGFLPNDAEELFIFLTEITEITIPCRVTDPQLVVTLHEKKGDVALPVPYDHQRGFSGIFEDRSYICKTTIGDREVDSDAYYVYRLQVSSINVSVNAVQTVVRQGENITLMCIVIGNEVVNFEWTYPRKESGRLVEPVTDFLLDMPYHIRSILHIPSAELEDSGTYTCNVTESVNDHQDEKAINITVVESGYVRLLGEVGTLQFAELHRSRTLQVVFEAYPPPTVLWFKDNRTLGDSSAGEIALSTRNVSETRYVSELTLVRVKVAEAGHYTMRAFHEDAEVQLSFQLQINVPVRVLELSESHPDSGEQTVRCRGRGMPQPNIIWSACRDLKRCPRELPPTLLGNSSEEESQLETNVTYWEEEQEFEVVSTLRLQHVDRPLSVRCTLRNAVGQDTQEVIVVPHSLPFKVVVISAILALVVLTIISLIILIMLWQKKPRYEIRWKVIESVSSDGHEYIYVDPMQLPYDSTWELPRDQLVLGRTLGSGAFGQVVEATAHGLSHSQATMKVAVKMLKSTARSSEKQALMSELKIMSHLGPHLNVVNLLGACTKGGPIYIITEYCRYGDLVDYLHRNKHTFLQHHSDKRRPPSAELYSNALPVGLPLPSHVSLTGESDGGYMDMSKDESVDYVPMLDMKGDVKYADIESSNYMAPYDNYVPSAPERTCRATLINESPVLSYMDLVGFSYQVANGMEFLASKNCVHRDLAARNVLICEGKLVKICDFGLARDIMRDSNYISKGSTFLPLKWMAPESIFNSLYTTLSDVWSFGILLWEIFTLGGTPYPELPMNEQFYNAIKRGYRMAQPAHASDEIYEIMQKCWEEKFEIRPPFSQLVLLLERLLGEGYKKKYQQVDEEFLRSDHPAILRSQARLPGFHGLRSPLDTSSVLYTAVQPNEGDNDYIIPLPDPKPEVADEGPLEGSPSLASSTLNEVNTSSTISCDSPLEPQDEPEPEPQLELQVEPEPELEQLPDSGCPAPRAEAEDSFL

[9] = target: Proto-oncogene tyrosine-protein kinase receptor Ret (Homo sapiens, UniProt P07949); assay: Inhibition of RET (unknown origin)
Proto-oncogene tyrosine-protein kinase receptor Ret, sequence (P07949 whole entry): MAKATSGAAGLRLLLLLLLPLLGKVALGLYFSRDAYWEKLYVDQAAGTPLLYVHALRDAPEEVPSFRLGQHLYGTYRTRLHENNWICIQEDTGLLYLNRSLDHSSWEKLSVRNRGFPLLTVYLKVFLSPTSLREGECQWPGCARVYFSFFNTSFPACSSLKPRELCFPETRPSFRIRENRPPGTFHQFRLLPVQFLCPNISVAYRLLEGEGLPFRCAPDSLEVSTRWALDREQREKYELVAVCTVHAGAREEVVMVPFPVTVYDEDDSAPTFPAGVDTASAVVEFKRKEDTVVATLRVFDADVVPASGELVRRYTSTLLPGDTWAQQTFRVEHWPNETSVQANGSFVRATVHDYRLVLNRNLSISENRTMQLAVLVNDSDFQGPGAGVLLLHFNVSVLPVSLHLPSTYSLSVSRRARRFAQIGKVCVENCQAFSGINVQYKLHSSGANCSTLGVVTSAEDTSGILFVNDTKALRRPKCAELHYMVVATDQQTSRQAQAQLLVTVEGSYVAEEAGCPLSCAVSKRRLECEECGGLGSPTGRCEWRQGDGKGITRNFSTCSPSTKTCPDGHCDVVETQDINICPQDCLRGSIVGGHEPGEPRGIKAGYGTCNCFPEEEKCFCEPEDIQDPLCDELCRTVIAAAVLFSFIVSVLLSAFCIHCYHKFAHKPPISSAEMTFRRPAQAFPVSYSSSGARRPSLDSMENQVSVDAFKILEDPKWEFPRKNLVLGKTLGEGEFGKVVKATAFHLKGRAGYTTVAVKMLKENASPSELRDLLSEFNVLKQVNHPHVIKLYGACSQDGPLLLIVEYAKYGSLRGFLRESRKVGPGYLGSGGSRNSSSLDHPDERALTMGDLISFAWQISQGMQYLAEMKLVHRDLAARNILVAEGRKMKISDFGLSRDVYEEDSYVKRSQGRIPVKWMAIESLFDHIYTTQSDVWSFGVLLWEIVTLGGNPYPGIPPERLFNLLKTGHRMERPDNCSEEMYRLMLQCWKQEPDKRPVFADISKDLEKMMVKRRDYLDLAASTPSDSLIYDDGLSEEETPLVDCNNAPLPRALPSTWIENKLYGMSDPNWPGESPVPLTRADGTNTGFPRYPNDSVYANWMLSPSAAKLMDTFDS

[10] = target: Macrophage-stimulating protein receptor (Homo sapiens, UniProt Q04912); assay: Inhibition of Ron (unknown origin)

T1 sequence (P08581 whole entry, the tested form may be a part): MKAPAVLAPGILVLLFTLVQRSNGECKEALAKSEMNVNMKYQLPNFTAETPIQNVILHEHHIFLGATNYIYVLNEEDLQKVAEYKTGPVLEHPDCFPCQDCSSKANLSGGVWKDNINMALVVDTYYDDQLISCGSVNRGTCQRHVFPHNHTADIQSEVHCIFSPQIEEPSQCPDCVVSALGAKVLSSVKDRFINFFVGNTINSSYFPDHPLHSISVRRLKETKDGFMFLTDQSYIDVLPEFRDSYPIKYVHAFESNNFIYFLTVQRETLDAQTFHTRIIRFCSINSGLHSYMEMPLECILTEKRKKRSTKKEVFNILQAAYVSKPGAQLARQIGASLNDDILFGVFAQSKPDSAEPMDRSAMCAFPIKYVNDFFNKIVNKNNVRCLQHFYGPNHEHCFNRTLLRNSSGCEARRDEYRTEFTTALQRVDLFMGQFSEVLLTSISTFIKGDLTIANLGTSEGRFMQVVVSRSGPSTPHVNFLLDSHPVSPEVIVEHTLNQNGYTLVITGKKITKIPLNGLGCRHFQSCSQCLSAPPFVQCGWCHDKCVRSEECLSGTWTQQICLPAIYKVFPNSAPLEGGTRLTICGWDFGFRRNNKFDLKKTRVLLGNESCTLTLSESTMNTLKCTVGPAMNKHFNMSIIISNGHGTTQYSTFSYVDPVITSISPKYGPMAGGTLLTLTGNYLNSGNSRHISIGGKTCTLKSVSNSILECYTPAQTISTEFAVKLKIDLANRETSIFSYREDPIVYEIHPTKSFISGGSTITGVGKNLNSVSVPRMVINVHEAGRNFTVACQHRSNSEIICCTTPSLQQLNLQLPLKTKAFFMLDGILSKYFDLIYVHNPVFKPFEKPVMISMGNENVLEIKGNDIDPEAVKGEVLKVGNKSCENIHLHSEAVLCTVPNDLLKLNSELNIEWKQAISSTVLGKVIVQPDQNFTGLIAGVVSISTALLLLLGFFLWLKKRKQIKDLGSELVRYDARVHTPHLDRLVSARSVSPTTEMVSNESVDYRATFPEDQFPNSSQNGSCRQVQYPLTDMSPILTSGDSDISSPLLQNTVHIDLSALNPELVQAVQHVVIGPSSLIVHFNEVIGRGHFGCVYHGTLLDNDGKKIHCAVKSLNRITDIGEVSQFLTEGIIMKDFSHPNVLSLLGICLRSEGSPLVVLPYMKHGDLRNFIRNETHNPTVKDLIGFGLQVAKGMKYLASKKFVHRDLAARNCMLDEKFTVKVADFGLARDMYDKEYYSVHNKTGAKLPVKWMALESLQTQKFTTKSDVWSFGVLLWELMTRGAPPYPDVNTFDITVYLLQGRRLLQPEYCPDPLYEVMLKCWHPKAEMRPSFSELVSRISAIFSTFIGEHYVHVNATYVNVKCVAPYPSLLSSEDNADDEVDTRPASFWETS

| IC50 [1] [nM] | IC50 [2] [nM] | SMILES | other results |
| --- | --- | --- | --- |
| 227 | 455 | COc1cc2ncnc(Oc3ccc(Nc4nccc5[nH]c(C)c(-c6ccc(F)cc6)c(=O)c45)cc3F)c2cc1OC | – |
| 23.2 | 121 | COc1cc2ncnc(Oc3ccc(Nc4nccc5[nH]cc(-c6ccc(F)cc6)c(=O)c45)cc3F)c2cc1OCCCN1CCOCC1 | – |
| 42 | 140 | COCCOc1cc2ncnc(Oc3ccc(Nc4nccc5[nH]cc(-c6ccc(F)cc6)c(=O)c45)cc3F)c2cc1OC | – |
| 164 | > 3000 | COCCn1cc(-c2ccc(F)cc2)c(=O)c2c(Nc3ccc(Oc4ncnc5cc(OC)c(OC)cc45)c(F)c3)nccc21 | – |
| 9.4 | 163 | CCN(CC)CCCOc1cc2c(Oc3ccc(Nc4nccc5[nH]cc(-c6ccc(F)cc6)c(=O)c45)cc3F)ncnc2cc1OC | IC50 [3]: 397 nM |
| 8.3 | 128 | COc1cc2c(Oc3ccc(Nc4nccc5[nH]cc(-c6ccc(F)cc6)c(=O)c45)cc3F)ncnc2cc1OCCCN1CCCC1 | IC50 [3]: 130 nM |
| 21.7 | 227 | COc1cc2c(Oc3ccc(Nc4nccc5[nH]cc(-c6ccc(F)cc6)c(=O)c45)cc3F)ncnc2cc1OCCCN1CCOCC1 | – |
| 7.9 | 52.9 | COc1cc2ncnc(Oc3ccc(Nc4nccc5[nH]cc(-c6ccc(F)cc6)c(=O)c45)cc3F)c2cc1OCC(C)(C)O | half-life [4]: 4.17 h |
| 39.3 | 68 | COc1cc2c(Oc3ccc(Nc4nccc5[nH]cc(-c6ccc(F)cc6)c(=O)c45)cc3F)ncnc2cc1OCCCO | – |
| – | 267 | COc1cc2ncnc(Oc3ccc(Nc4nccc5[nH]cc(-c6ccc(F)cc6)c(=O)c45)cc3F)c2cc1OC | IC50 [3]: 59.4 nM; half-life [4]: 4.83 h; Ratio IC50 (Homo sapiens): 27.6; IC50 [5]: 11 nM; IC50 [6]: 45.1 nM; IC50 [7]: 10.2 nM; IC50 [8]: 1360 nM; IC50 [9]: 65.3 nM; IC50 [10]: 90.1 nM |
| 8.1 | 145 | COc1cc2ncnc(Oc3ccc(Nc4nccc5[nH]cc(-c6ccc(F)cc6)c(=O)c45)cc3F)c2cc1OCCCN1CCCC1 | – |
| 9.5 | 47.6 | O=c1c(-c2ccc(F)cc2)c[nH]c2ccnc(Nc3ccc(Oc4ncnc5cc6c(cc45)OCCOCCOCCO6)c(F)c3)c12 | half-life [4]: 0.83 h |
